Measurements from ChEMBL document CHEMBL1152659, “Removal of the 20-methyl group from 2-methylene-19-nor-(20S)-1alpha,25-dihydroxyvitamin D(3) (2MD) selectively eliminates bone calcium mobilization activity” (Bioorg Med Chem, 2009).

Tests used:
Rattus norvegicus [1] = assay: Effect on intestinal calcium transport in weanling Sprague-Dawley rat assessed as ratio of serosal to mucosal calcium level at 780 pmol/day, ip administered for 4 consecutive days measured 24 hrs after last dose by everted gut sac method; type: functional
Procedure, shortened: (§1)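 Same rats and regimen: low/normal Ca diet cycling, then four i.p. doses about 24 h apart during the final 0.02% Ca week. First 10 cm of intestine taken 24 h after the last dose; Ca transport measured by everted gut sac.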

Rattus norvegicus [2] = assay: Effect on intestinal calcium transport in weanling Sprague-Dawley rat assessed as ratio of serosal to mucosal calcium level at 260 pmol/day, ip administered for 4 consecutive days measured 24 hrs after last dose by everted gut sac method; type: functional; procedure, shortened: as §1
Vitamin D3 receptor [3] = molecular target: T1, Vitamin D3 receptor (Rattus norvegicus, UniProt P13053); assay: Displacement of radiolabeled 1-alpha,25-(OH)2D3 from rat recombinant full length VDR
T1 sequence (P13053 whole entry): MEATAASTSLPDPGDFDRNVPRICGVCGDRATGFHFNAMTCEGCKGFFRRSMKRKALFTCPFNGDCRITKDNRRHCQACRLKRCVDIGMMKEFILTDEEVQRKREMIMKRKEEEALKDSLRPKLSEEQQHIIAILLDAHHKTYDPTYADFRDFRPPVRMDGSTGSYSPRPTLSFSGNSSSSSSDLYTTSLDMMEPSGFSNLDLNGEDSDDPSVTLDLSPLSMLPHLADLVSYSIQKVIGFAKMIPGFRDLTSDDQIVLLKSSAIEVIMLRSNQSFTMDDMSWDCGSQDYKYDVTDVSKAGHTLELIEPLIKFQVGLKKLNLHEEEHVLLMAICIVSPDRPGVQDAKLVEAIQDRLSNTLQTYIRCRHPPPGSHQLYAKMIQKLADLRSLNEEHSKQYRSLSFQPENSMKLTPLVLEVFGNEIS

Vitamin D3 receptor [4] = molecular target: T1, Vitamin D3 receptor; assay: Activity at VDR in rat osteosarcoma cells assessed as induction of 24-hydroxylase reporter gene transcription by luciferase reporter gene assay; type: cell-based
Procedure, shortened: (§2)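 Rat osteosarcoma cells stably transfected with a 24-hydroxylase gene reporter plasmid; luciferase read-out. EC50 from dose–response curves = concentration raising luciferase activity by 50%. Ratio = average of analog EC50 over 1α,25-(OH)2D3 EC50. Duplicates on at least two separate occasions.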

HL-60 [5] = assay: Induction of differentiation of human HL60 promyelocytes into monocytes after 4 days by NBT reduction assay; type: functional, cell-based; conditions: HL-60, 96 h
[6] = molecular target: T2, Vitamin D3 receptor (Rattus norvegicus) (UniProt P13053); assay: Ratio of compound Ki to [3H]1-alpha,25-(OH)2D3 Ki for rat recombinant full length VDR
T2 sequence (whole entry): T1 sequence (P13053 whole entry)

Rattus norvegicus [7] = assay: Effect on bone calcium mobilization in weanling Sprague-Dawley rat assessed as serum calcium level at 2340 pmol/day, ip administered for 4 consecutive days measured 24 hrs after last dose; type: functional
Procedure, shortened: (§3)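 Male weanling rats fed 0.47% Ca + AEK oil for 1 wk, then 0.02% Ca for 3 wk, then 0.47% Ca for 1 wk, then 0.02% Ca for 2 wk. Dosing during the final low-Ca week: four i.p. doses about 24 h apart. Serum Ca measured on blood from severed neck 24 h after the last dose; statistics applied.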

Rattus norvegicus [8] = assay: Effect on bone calcium mobilization in weanling Sprague-Dawley rat assessed as serum calcium level at 260 pmol/day, ip administered for 4 consecutive days measured 24 hrs after last dose; type: functional; procedure, shortened: as §3
Rattus norvegicus [9] = assay: Effect on intestinal calcium transport in weanling Sprague-Dawley rat assessed as ratio of serosal to mucosal calcium level at 7020 pmol/day, ip administered for 4 consecutive days measured 24 hrs after last dose by everted gut sac method; type: functional; procedure, shortened: as §1
[10] = molecular target: T2, Vitamin D3 receptor (Rattus norvegicus); assay: Ratio of compound EC50 to [3H]1-alpha,25-(OH)2D3 EC50 for VDR in rat osteosarcoma cells by 24-hydroxylase gene transcriptional activation assay; type: cell-based; procedure, shortened: as §2
Rattus norvegicus [11] = assay: Effect on bone calcium mobilization in weanling Sprague-Dawley rat assessed as serum calcium level at 7020 pmol/day, ip administered for 4 consecutive days measured 24 hrs after last dose; type: functional; procedure, shortened: as §3
Rattus norvegicus [12] = assay: Effect on intestinal calcium transport in weanling Sprague-Dawley rat assessed as ratio of serosal to mucosal calcium level at 2340 pmol/day, ip administered for 4 consecutive days measured 24 hrs after last dose by everted gut sac method; type: functional; procedure, shortened: as §1
Rattus norvegicus [13] = assay: Effect on bone calcium mobilization in weanling Sprague-Dawley rat assessed as serum calcium level at 780 pmol/day, ip administered for 4 consecutive days measured 24 hrs after last dose; type: functional; procedure, shortened: as §3
HL-60 [14] = assay: Ratio of compound ED50 to [3H]1-alpha,25-(OH)2D3 ED50 for induction of differentiation of human HL60 promyelocytes into monocytes after 4 days by NBT reduction assay; type: functional
Rattus norvegicus [15] = assay: Effect on intestinal calcium transport in weanling Sprague-Dawley rat assessed as ratio of serosal to mucosal calcium level at 87 pmol/day, ip administered for 4 consecutive days measured 24 hrs after last dose by everted gut sac method; type: functional; procedure, shortened: as §1
Rattus norvegicus [16] = assay: Effect on bone calcium mobilization in weanling Sprague-Dawley rat assessed as serum calcium level at 87 pmol/day, ip administered for 4 consecutive days measured 24 hrs after last dose; type: functional; procedure, shortened: as §3

| Structure (SMILES) | Ki (Vitamin D3 receptor [3]) [nM] | EC50 (Vitamin D3 receptor [4]) [nM] | EC50 (HL-60 [5]) [nM] | Ratio Ki [6] | Ratio EC50 [10] | Ratio (Rattus norvegicus [1]) | Ratio (Rattus norvegicus [2]) | Activity (Rattus norvegicus [7]) [mg/dL] | Activity (Rattus norvegicus [8]) | Ratio (Rattus norvegicus [9]) | Activity (Rattus norvegicus [11]) [mg/dL] | Ratio (Rattus norvegicus [12]) | Activity (Rattus norvegicus [13]) [mg/dL] | Ratio ED50 (HL-60 [14]) | Ratio (Rattus norvegicus [15]) | Activity (Rattus norvegicus [16]) [mg/dL] |
| --- | --- | --- | --- | --- | --- | --- | --- | --- | --- | --- | --- | --- | --- | --- | --- | --- |
| C=C1[C@H](O)CC(=C/C=C2\CCC[C@@H]3[C@@H]([C@@H](C)CCCC(C)(C)O)CC[C@@H]23)C[C@H]1O | 0.02 | 0.02 | 0.4 | 0.2 | 0.07 | 10 | 8.4 | 7.8 | 5.7 | 14.5 | 8.7 | 8.5 | 6.6 | 0.2 | – | – |
| C=C1[C@H](O)CC(=C/C=C2\CCC[C@]3(C)[C@@H]([C@@H](C)CCCC(C)(C)O)CC[C@@H]23)C[C@H]1O [DP001] | – | – | – | – | – | 10.9 | 11.4 | – | 9.3 mg/dL | – | – | – | 11.1 | – | 12.3 | 8.4 |
| C=C1/C(=C\C=C2/CCC[C@]3(C)[C@@H]([C@H](C)CCCC(C)(C)O)CC[C@@H]23)C[C@@H](O)C[C@@H]1O [CALCITRIOL] | – | – | – | – | – | – | – | 6.9 | 5 mg/dL | – | – | – | 5.3 | – | – | 4.6 |

Further lines, with some results ahead:

| Ki (Vitamin D3 receptor [3]) [nM] | EC50 (Vitamin D3 receptor [4]) [nM] | EC50 (HL-60 [5]) [nM] | Ratio Ki [6] | Ratio EC50 [10] | Structure (SMILES) | Ratio (Rattus norvegicus [1]) | Ratio (Rattus norvegicus [2]) | Activity (Rattus norvegicus [7]) [mg/dL] | Activity (Rattus norvegicus [8]) | Ratio (Rattus norvegicus [9]) | Activity (Rattus norvegicus [11]) [mg/dL] | Ratio (Rattus norvegicus [12]) | Activity (Rattus norvegicus [13]) [mg/dL] | Ratio ED50 (HL-60 [14]) | Ratio (Rattus norvegicus [15]) | Activity (Rattus norvegicus [16]) [mg/dL] |
| --- | --- | --- | --- | --- | --- | --- | --- | --- | --- | --- | --- | --- | --- | --- | --- | --- |
| 0.1 | 0.06 | 0.3 | 1 | 0.2 | C=C1[C@H](O)CC(=C/C=C2\CCC[C@@H]3[C@@H](CCCCC(C)(C)O)CC[C@@H]23)C[C@H]1O | – | 2.3 | 6.1 | 4.3 mg/dL | 11.4 | 6.5 | 7.5 | – | 0.15 | 7.2 | 4 |
| 0.2 | 0.2 | 0.2 | 2 | 0.67 | C=C1[C@H](O)CC(=C/C=C2\CCC[C@]3(C)[C@@H](CCCCC(C)(C)O)CC[C@@H]23)C[C@H]1O | 10.2 | 7.4 | 5.3 | 4.6 mg/dL | 7.8 | 5.1 | 8.8 | 4.9 | 0.35 | 5.6 | 4.3 |
